Series [1] deals with Nucleic Acid. The series can be described thus: Apparent binding constant (McGhee-von Hippel) was determined by using spectrophotometric titration. The class given is nucleic-acid assay. The note with it: Bos taurus. The essentials:
(§1)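 Calf thymus DNA (<3% protein) titrated by UV-visible absorbance in 0.1 M NaCl, 0.01 M sodium phosphate, 0.001 M EDTA, pH 7.0. Drug stock about 2×10^-4 M. DNA prepared fresh at 5×10^-4 M (base pairs) for each titration. Free and bound drug extinction coefficients came from Beer's law plots. Bound/free data were fitted by McGhee-von Hippel equations or by a cubic spline derivative analysis.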

In series [2] the test system is Nucleic Acid. Briefly: Cubic spline relative binding strength was determined by using spectrophotometric titration. It is filed as nucleic-acid assay. The settings on record: Bos taurus. The method in brief: as §1
The subject of series [3] is Nucleic Acid. Briefly: (§2) delta Tm value is the difference between Tm(melting temperature) for calf thymus DNA with drug and without drug(Tm = 71 degree C for DNA alone). The class given is nucleic-acid assay. The settings on record: Bos taurus.
Series [4] can be described thus: pKa value for amino group in the compound. It is filed as physicochemical. The essentials: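 0.2 mmol of compound, as free base or dihydrochloride, was dissolved in 0.0392 N HCl to give 1 mequiv acid beyond full protonation of the amino groups. The solution was stirred and titrated with 0.0242 N NaOH with pH monitoring. Macroscopic pKa was read at 0.5 equiv base per functional group. Poorly soluble material was titrated in very dilute solution.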

In series [5] the test system is Nucleic Acid. Described as §2. The class given is functional. The settings on record: Bos taurus.

The term ΔTm denotes the change in melting temperature against a reference sample. Regarding `NCCNCc1c2ccccc2c(CNCCN)c2ccccc12`, in the series on Nucleic Acid [1], the K app was 0.27 µM⁻¹. The Relative binding in the series on Nucleic Acid [2] is 0.75. For the same molecule, the ΔTm in the series on Nucleic Acid [3] stood at 14 °C.
For `CN1CCN=C1/C=C/c1c2ccccc2c(/C=C/C2=NCCN2)c2ccccc12`, in the series on Nucleic Acid [1], the K app stood at 8.29 µM⁻¹. Besides, in the series with Nucleic Acid [2], the Relative binding stood at 1.08. In addition, the ΔTm in the series on Nucleic Acid [3] was more than 20 °C.
As for `CN(C)CCNCc1c2ccccc2c(CNCCN(C)C)c2ccccc12`, the pKa worked out at 3.9 in series [4] (read-out: pKa1), 5.35 in series [4] (read-out: pKa2), 8.4 in series [4] (read-out: pKa3) and 9.4 in series [4] (read-out: pKa4). Moreover, the K app with Nucleic Acid [1] is 0.1 µM⁻¹. The molecule also showed a Relative binding in the series on Nucleic Acid [2] of 0.75. For the same molecule, the ΔTm in the series with Nucleic Acid [3] was found to be 12 °C.
As to `CN(C)CCN(C)Cc1c2ccccc2c(CN(C)CCN(C)C)c2ccccc12`, the pKa was determined as 3.1 in series [4] (read-out: pKa1), 4.2 in series [4] (read-out: pKa2), 8.45 in series [4] (read-out: pKa3) and 9.45 in series [4] (read-out: pKa4). Further, the ΔTm in the series on Nucleic Acid [5] turned out to be 1 °C.
On to `C(=N\NC1=NCCN1)/c1c2ccccc2c(/C=N/NC2=NCCN2)c2ccccc12` [BISANTRENE], for which, in series [4] (read-out: pKa1), the pKa is 6.8. In addition, in the series with Nucleic Acid [1], the K app came to 9.03 µM⁻¹. Also, the Relative binding with Nucleic Acid [2] came to 1.03. The ΔTm in the series on Nucleic Acid [3] worked out at 19 °C.
Consider `c1ccc2c(CNCCN3CCOCC3)c3ccccc3c(CNCCN3CCOCC3)c2c1`, for which the pKa in series [4] (read-out: pKa1) was determined as 3.85; in series [4] (read-out: pKa2), 6.3; in series [4] (read-out: pKa3), 7.5; in series [4] (read-out: pKa4), 8.5. Further, the ΔTm with Nucleic Acid [5] was 5 °C.
In series [4], `OCCCCCNCc1c2ccccc2c(CNCCCCCO)c2ccccc12` gave a pKa of 8. In addition, the K app with Nucleic Acid [1] turned out to be 0.0532 µM⁻¹. Further, the Relative binding in the series on Nucleic Acid [2] stood at 0.84. Besides, the ΔTm in the series on Nucleic Acid [3] turned out to be 13 °C.
In the case of `CNCCN(C)Cc1c2ccccc2c(CN(C)CCNC)c2ccccc12`, the ΔTm with Nucleic Acid [5] was 3 °C.
As for `CCN1CCCC(NCc2c3ccccc3c(CNC3CCCN(CC)C3)c3ccccc23)C1` (stereo not given), the pKa came out at 2.4 in series [4] (read-out: pKa1), 3 in series [4] (read-out: pKa2), 5.2 in series [4] (read-out: pKa3) and 9.15 in series [4] (read-out: pKa4). The K app with Nucleic Acid [1] stood at 0.0605 µM⁻¹. Besides, in the series with Nucleic Acid [2], the Relative binding stood at 0.75. In addition, the ΔTm with Nucleic Acid [3] is 16 °C.
As for `CC(C)N(CCNCc1c2ccccc2c(CNCCN(C(C)C)C(C)C)c2ccccc12)C(C)C`, in the series with Nucleic Acid [5], the ΔTm came to 9 °C.

(Values after ChEMBL document CHEMBL1124782, “DNA binding by antitumor anthracene derivatives” (J Med Chem, 1990).)
